Experimental data from ChEMBL document CHEMBL1157126, “Synthesis and biological activity of N(4)-phenylsubstituted-6-(2,4-dichloro phenylmethyl)-7H-pyrrolo[2,3-d]pyrimidine-2,4-diamines as vascular endothelial growth factor receptor-2 inhibitors and antiangiogenic and antitumor agents” (Bioorg Med Chem, 2010).
The source made the active and inactive calls. No cut-off for these calls is given here.

Legend:
[1] = test system: A-431; assay: Antiproliferative activity against human A431 cells after 48 hrs by quant dye staining-based UV spectroscopy; assay type: functional, cell-based; settings: A-431, 48 h
[2] = biological target: Vascular endothelial growth factor receptor 1 (Homo sapiens, UniProt P17948); assay: Inhibition of VEGFR1 phosphorylation in human A498 cells after 10 mins by FLISA; assay type: cell-based
Sequence of Vascular endothelial growth factor receptor 1 (P17948 whole entry): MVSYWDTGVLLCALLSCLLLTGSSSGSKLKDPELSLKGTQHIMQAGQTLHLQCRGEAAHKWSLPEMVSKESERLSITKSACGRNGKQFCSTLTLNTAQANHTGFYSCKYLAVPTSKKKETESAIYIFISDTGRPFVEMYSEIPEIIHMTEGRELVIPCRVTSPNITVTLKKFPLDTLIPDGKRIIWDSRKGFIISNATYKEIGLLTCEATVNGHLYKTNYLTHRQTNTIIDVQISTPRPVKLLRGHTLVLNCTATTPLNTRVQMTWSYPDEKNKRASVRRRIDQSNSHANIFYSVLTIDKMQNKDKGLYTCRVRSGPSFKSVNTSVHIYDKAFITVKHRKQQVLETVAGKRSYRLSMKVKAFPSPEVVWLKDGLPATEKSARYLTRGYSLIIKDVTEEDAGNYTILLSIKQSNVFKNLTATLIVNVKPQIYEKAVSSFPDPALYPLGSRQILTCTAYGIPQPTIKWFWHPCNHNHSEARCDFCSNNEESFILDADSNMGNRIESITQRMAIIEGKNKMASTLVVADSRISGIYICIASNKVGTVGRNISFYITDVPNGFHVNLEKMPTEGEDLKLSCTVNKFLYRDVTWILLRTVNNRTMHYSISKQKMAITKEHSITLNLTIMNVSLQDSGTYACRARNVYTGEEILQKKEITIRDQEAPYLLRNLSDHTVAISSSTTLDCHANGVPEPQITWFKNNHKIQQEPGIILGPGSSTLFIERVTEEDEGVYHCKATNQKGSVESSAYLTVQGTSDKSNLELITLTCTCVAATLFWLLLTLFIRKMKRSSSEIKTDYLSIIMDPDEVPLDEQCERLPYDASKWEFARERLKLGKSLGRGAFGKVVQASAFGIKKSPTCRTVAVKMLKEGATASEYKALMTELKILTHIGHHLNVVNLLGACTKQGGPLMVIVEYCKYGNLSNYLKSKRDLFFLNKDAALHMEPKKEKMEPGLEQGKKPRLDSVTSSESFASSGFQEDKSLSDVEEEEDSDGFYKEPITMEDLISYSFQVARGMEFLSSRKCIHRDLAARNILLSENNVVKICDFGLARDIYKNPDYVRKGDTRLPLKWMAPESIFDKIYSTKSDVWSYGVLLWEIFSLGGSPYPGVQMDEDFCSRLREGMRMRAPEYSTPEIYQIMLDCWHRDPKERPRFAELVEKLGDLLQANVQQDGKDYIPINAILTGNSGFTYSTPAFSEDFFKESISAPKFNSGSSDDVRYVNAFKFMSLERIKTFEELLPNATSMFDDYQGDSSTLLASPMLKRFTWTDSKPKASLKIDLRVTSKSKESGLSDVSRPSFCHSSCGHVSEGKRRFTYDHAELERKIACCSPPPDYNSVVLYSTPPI

[3] = biological target: Epidermal growth factor receptor (Homo sapiens, UniProt P00533); assay: Inhibition of EGFR phosphorylation in human A431 cells after 10 mins by FLISA; assay type: cell-based, A-431
Sequence of Epidermal growth factor receptor (P00533 whole entry): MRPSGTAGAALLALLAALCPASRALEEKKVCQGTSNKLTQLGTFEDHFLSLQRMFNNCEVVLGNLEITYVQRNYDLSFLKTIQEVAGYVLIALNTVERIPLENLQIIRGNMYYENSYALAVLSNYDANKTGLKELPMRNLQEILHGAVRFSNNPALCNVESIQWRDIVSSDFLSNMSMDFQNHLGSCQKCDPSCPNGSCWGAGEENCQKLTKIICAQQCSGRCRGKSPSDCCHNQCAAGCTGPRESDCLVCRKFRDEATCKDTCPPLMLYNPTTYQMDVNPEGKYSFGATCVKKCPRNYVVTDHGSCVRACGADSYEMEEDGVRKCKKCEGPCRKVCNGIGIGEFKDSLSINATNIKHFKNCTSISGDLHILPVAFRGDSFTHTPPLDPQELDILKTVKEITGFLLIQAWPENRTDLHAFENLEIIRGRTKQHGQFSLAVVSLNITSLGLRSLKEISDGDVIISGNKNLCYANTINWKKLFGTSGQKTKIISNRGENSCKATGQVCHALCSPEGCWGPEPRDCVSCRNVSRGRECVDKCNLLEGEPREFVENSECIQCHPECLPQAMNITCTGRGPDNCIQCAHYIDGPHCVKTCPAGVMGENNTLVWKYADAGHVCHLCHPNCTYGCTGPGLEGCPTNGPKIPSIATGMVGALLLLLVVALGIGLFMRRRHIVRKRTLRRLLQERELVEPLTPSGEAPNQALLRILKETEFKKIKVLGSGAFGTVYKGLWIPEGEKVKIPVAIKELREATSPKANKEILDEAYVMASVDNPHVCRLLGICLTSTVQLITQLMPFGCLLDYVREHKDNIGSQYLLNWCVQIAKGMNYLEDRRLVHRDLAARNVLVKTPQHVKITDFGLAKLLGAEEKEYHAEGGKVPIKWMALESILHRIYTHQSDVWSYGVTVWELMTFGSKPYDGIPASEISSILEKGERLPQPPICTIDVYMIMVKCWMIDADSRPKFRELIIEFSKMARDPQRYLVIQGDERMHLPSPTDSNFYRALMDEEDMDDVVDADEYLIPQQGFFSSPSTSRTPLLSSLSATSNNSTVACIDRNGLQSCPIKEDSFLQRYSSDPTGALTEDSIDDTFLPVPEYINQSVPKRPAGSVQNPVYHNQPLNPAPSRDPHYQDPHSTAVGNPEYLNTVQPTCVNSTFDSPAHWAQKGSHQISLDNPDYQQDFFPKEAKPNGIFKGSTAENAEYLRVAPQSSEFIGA

[4] = biological target: T1, Platelet-derived growth factor receptor beta (Homo sapiens, UniProt P09619); assay: Inhibition of PDGFRbeta phosphorylation in human SF539 cells after 10 mins by FLISA
T1 sequence (P09619 whole entry): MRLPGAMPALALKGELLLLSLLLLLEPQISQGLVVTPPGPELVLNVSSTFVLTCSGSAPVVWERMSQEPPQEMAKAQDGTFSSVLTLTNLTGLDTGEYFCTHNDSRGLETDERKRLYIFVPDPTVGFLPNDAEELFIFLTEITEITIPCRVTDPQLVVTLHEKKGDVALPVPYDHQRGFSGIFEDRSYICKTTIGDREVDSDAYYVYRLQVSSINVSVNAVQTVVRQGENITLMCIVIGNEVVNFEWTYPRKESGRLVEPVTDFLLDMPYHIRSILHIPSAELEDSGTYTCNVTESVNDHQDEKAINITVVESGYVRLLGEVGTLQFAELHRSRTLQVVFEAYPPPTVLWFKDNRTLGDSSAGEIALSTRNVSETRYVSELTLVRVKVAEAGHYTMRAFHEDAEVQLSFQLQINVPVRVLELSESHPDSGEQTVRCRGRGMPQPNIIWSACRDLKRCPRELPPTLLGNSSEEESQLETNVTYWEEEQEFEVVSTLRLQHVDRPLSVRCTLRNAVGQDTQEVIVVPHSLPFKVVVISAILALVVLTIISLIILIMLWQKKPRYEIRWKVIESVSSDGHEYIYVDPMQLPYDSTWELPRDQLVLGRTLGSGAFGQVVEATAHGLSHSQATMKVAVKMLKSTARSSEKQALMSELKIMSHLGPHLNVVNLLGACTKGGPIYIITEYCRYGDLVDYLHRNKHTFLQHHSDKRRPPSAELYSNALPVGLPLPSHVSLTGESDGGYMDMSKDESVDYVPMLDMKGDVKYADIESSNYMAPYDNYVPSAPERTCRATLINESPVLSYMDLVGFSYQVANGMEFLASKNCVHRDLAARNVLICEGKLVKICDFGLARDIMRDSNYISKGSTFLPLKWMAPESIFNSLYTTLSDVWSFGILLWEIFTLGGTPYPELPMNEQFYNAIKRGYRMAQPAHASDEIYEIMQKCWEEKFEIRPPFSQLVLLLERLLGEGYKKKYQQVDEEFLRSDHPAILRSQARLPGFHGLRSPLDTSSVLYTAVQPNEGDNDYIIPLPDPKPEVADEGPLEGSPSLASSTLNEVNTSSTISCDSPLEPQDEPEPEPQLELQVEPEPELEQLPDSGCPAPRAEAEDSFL

[5] = biological target: T2, Vascular endothelial growth factor receptor 2 (Homo sapiens, UniProt P35968); assay: Inhibition of VEGFR2 phosphorylation in human U251 cells after 10 mins by FLISA; assay type: cell-based, U-251
T2 sequence (P35968 whole entry): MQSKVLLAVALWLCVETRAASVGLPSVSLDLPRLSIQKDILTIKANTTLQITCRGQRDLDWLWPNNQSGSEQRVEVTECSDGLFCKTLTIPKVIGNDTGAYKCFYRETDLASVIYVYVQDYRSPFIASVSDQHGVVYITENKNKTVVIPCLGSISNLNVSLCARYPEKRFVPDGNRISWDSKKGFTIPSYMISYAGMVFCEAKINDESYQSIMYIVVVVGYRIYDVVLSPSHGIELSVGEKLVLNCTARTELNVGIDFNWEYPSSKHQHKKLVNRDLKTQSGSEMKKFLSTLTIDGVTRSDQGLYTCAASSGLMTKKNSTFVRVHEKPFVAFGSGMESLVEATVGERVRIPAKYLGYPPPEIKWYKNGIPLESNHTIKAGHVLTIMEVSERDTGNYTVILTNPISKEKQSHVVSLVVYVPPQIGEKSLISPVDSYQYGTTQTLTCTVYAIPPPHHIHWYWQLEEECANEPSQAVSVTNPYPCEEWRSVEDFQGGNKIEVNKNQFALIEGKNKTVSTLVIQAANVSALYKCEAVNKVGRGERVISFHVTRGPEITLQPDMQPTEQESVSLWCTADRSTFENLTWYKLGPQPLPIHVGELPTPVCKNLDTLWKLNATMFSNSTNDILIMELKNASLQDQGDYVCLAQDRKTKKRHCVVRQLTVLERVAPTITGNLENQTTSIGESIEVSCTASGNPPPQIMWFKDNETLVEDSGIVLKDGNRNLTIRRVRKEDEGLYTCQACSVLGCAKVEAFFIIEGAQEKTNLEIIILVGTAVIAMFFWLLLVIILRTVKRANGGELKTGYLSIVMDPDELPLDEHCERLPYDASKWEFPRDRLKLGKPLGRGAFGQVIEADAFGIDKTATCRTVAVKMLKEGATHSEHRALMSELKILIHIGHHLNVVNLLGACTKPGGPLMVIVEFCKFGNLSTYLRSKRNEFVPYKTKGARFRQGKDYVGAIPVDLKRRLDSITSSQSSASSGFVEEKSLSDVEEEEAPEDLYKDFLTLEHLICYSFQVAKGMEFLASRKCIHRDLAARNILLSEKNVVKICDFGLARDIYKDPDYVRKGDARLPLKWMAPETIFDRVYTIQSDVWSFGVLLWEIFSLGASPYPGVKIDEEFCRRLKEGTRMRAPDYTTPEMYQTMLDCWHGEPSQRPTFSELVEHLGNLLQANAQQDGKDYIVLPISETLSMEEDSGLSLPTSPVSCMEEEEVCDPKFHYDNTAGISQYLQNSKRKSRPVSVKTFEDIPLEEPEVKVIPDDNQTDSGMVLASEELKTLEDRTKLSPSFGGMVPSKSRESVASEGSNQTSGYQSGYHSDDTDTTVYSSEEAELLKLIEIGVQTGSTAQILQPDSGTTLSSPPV

[6] = biological target: T2, Vascular endothelial growth factor receptor 2; assay: Ratio of semaxanib IC50 to compound IC50 for VEGFR2 phosphorylation in human U251 cells; assay type: cell-based; settings: U-251
[7] = test system: B16-F10; assay: Antitumor activity against mouse B16F10 cells xenografted in NCr nu/nu mouse assessed as antiangiogenic activity-related decrease in tumor vascularity at 35 mg/kg, ip administered after 9 days of tumor implantation for weekly 3 times measured on day 28 post-implantation; assay type: functional, organism-based; design: dose 35 mg/kg
Summary of the method: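 50,000 B16-F10 melanoma cells injected SQ behind the ear of 8-week-old male athymic NCr nu/nu mice, 5–6 animals/group, two experiments. IP dosing in sterile water (from 30 mM DMSO stocks) Mon/Wed/Fri from day 9; shams got water. Tumors excised day 28, formalin-fixed, paraffin-embedded, H&E stained. Vessels counted per unit area in 5 fields at 100× and averaged. Mean ± SEM, one-way ANOVA, Neuman-Keuls.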

[8] = test system: B16-F10; assay: Antitumor activity against mouse B16F10 cells xenografted in NCr nu/nu mouse assessed as inhibition of lung metastasis at 35 mg/kg, ip administered after 9 days of tumor implantation for weekly 3 times measured on day 28 post-implantation by hematoxylin-eosin staining; assay type: functional, organism-based; design: dose 35 mg/kg
Summary of the method: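 Male athymic NCr nu/nu mice (8 weeks) received 50,000 B16-F10 cells SQ behind the ear, 5–6/group, two experiments. Drug given IP in sterile water (from 30 mM DMSO stocks) Mon/Wed/Fri starting day 9; shams received water. On day 28 lungs excised, formalin-fixed, paraffin-embedded. Metastases per lung lobe counted on three H&E sections. Mean ± SEM, one-way ANOVA with Neuman-Keuls.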

[9] = test system: B16-F10; assay: Antitumor activity against mouse B16F10 cells xenografted in NCr nu/nu mouse assessed as inhibition of tumor growth at 35 mg/kg, ip administered after 9 days of tumor implantation for weekly 3 times measured on day 28 post-implantation; assay type: functional, organism-based; design: dose 35 mg/kg
Summary of the method: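 B16-F10 cells (50,000) implanted SQ behind the ear of 8-week-old male athymic NCr nu/nu mice, 5–6/group, two experiments. IP dosing in sterile water (from 30 mM DMSO stocks) Mon/Wed/Fri from day 9; water-only shams. Length, width and depth measured by calipers three times weekly; volume = L×W×D. Growth rate is the linear-regression slope from day 9 to day 28. Mean ± SEM, one-way ANOVA.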

[10] = biological target: T1, Platelet-derived growth factor receptor beta; assay: Inhibition of PDGF-stimulated PDGFRbeta phosphorylation expressed in human SF-539 cells by chemiluminescence assay
[11] = test system: B16-F10; settings: Mus musculus, 10 mg/kg
[12] = test system: B16-F10; settings: Mus musculus, 10 mg/kg; remark: listed apart in the source
[13] = test system: B16-F10; settings: Mus musculus, 10 mg/kg; remark: listed apart in the source

SMILES | IC50 [1] | IC50 [2] | IC50 [3] | IC50 [4] | IC50 [5] | Ratio IC50 [6] | IC50 [10] | inhibition [7] | inhibition [8] | inhibition [9] | inhibition [11] | inhibition [12] | inhibition [13]
Nc1nc(Nc2ccc(Br)cc2Cl)c2cc(Cc3ccc(Cl)cc3Cl)[nH]c2n1 | 16.2 µM | > 300 µM | > 300 µM | > 300 µM | 0.1 µM | 100 |  | Active | Active | Active |  |  | 
Nc1nc(Nc2cccc(C(F)(F)F)c2)c2cc(Cc3ccc(Cl)cc3Cl)[nH]c2n1 | 195 µM | 156 µM | 27.2 µM | > 300 µM | > 300 µM |  |  |  |  |  |  |  | 
Nc1nc(Nc2ccc(Cl)cc2F)c2cc(Cc3ccc(Cl)cc3Cl)[nH]c2n1 | 4.9 µM | 70.9 µM | 2.5 µM | 24.6 µM | 45.7 µM | 0.26 |  |  |  |  |  |  | 
C#Cc1cccc(Nc2ncnc3[nH]c(Cc4ccc(Cl)cc4Cl)cc23)c1 | > 300 µM | > 300 µM | > 300 µM | 142 µM | > 300 µM |  |  |  |  |  |  |  | 
Cc1ccccc1Cc1cc2c(Nc3cccc(Br)c3)nc(N)nc2[nH]1 |  |  |  | > 50 µM |  |  |  | Active | Active | Active |  |  | 
CC(C)c1ccccc1Nc1nc(N)nc2[nH]c(Cc3ccc(Cl)cc3Cl)cc12 | 160 µM | 163 µM | 96.4 µM | 43 µM | > 300 µM |  |  |  |  |  |  |  | 
COc1ccc(OC)c(Cc2cc3c(Nc4cccc(Br)c4)ncnc3[nH]2)c1 | 191 µM | > 300 µM | > 300 µM | 171 µM | > 300 µM |  |  |  |  |  |  |  | 
Nc1nc(Nc2ccc(C(F)(F)F)c(F)c2)c2cc(Cc3ccc(Cl)cc3Cl)[nH]c2n1 | 13.8 µM | > 300 µM | 91.7 µM | > 300 µM | 113 µM |  |  |  |  |  |  |  | 

The next lines start with results.

IC50 [1] | IC50 [2] | IC50 [3] | IC50 [4] | IC50 [5] | Ratio IC50 [6] | IC50 [10] | SMILES | inhibition [7] | inhibition [8] | inhibition [9] | inhibition [11] | inhibition [12] | inhibition [13]
9.5 µM | > 300 µM | 55.2 µM | > 300 µM | 85.6 µM |  |  | C#Cc1cccc(Nc2nc(N)nc3[nH]c(Cc4ccc(Cl)cc4Cl)cc23)c1 |  |  |  |  |  | 
45.2 µM | 163 µM | 162 µM | 183 µM | 0.3 µM | 40 |  | Nc1nc(Nc2cccc(F)c2)c2cc(Cc3ccc(Cl)cc3Cl)[nH]c2n1 |  |  |  |  |  | 
 |  |  |  |  |  | 0.1 µM | Cc1[nH]c(/C=C2\C(=O)Nc3ccccc32)c(C)c1CCC(=O)O [ORANTINIB] |  |  |  | Active | Active | Active
9.5 µM | > 300 µM | > 300 µM | 182 µM | 27.2 µM |  |  | Cc1ccccc1Cc1cc2c(Nc3cccc(Br)c3)ncnc2[nH]1 |  |  |  |  |  | 
4.5 µM | 151 µM | > 300 µM | 220 µM | > 300 µM |  |  | Clc1ccc(Cc2cc3c(Nc4cccc(Br)c4)ncnc3[nH]2)c(Cl)c1 |  |  |  |  |  | 
> 300 µM | > 300 µM | 33.1 µM | 110 µM | > 300 µM |  |  | FC(F)(F)c1cccc(Nc2ncnc3[nH]c(Cc4ccc(Cl)cc4Cl)cc23)c1 |  |  |  |  |  | 
26.2 µM | 157 µM | 45.6 µM | 175 µM | 1.4 µM | 8 |  | CC(C)c1ccc(Nc2nc(N)nc3[nH]c(Cc4ccc(Cl)cc4Cl)cc23)cc1 |  |  |  |  |  | 
